Published values of several laboratories.
Compare with care: the assays were run in different laboratories.
Target: Sodium-dependent dopamine transporter (SLC6A3, Homo sapiens, UniProt Q01959)

CCCCCCCCCCCC(=O)OC[C@@H](COP(=O)(O)OCCNC(=O)c1ccc(Cn2c(=O)[nH]c3c(N)nc(OCCOC)nc32)cc1)OC(=O)CCCCCCCCCCC
inhibition (ligand displacement, radioligand; 10 µM): 64%

Fc1ccc(C(OCCN2CCN(CCCc3ccccc3)CC2)c2ccc(F)cc2)cc1
inhibition (transporter uptake, inhibitor; HEK293; 1 µM): 98%

COc1ccc(S(=O)(=O)N2CCCCC2)cc1C
inhibition (ligand displacement, radioligand; 10 µM): < 30%

Clc1ccc2c(C3CCN(CCc4c[nH]c5ccccc45)CC3)c[nH]c2c1
inhibition (ligand displacement, radioligand; 10 µM): 96%

CC(C)N1CCC[C@H]1CNC(=O)c1cn(C2CCCC2)c(=O)c2c1c1ccccc1n2C
inhibition (ligand displacement, radioligand; 10 µM): 42%

CN1CCN(c2ccnc(NCCc3ccccc3)n2)CC1
inhibition (cell-free assay; 10 µM): 98%

COCc1c(-c2cc3cc(C)cc(OC)c3s2)c2c(N)ncnn2c1CN1CCNC(=O)C1
inhibition (ligand displacement, radioligand; 10 µM): 35%

Cc1cc2c(-c3ccco3)cnc(N[C@H]3CCN(C)C[C@@H]3C(=O)NC3CCCCC3)c2[nH]c1=O
inhibition (cell-free assay; 10 µM): 8.66%

CN(CCN1CCC(OC(=O)Nc2ccccc2-c2ccccc2)CC1)C(=O)c1ccc(CN2CCC(C(N)=O)CC2)cc1
inhibition (ligand displacement, radioligand; 1 µM): -4%

CC(C)Cn1cnc2c(N)nc3ccccc3c21
inhibition (ligand displacement, radioligand; 10 µM): 25%

CCN(CC)CCCC[C@H](NC(=O)[C@H](CC(C)C)NC(=O)[C@H](C)NC(=O)[C@H](Cc1ccccc1)NC(=O)c1ccc(C(C)(C)C)cc1)C(=O)N[C@@H](CO)C(=O)OC
inhibition (ligand displacement, radioligand; 10 µM): 7%
